{"source": "ChEMBL document CHEMBL2331364", "about": "“A synthetic dolastatin 10 analogue suppresses microtubule dynamics, inhibits cell proliferation, and induces apoptotic cell death” (J Med Chem, 2013)", "key": {"MCF7 [1]": {"tested_on": "MCF7", "assay": "Inhibition of microtubule (unknown origin) dynamics in GFP-tubulin transfected human MCF7 cells assessed as microtubule shortening rate at 15 nM by confocal laser scanning microscopy (reference value: 16.4 +/- 5 um/min)", "format": "cell-based", "in_short": "(§1)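 EGFP-tubulin-transfected MCF-7 cells grown in EMEM with 10% FBS at 37 °C in 5% CO2, exposed to 15 nM compound (DMSO vehicle) or vehicle. Individual microtubules were followed by time-lapse confocal laser scanning microscopy and life-history traces were recorded. Kinetic parameters were derived from these traces, 20 microtubules per condition. Significance was tested by one-way ANOVA.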"}, "Homo sapiens [2]": {"species_on_record": "Homo sapiens", "assay": "Inhibition of microtubule (unknown origin) assembly at 1 uM incubated for 15 mins prior to GTP addition measured for 30 mins by 90 degree light scattering-based fluorescence spectrophotometric method", "in_short": "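MAP-rich tubulin (1 mg/mL) was preincubated with 1, 3, 5 or 10 μM in PEM buffer (25 mM Pipes pH 6.8, 3 mM MgCl2, 1 mM EGTA) for 15 min on ice. GTP (1 mM) was then added and assembly monitored by 90° light scattering at 400 nm for 30 min at 37 °C.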"}, "HeLa [3]": {"tested_on": "HeLa", "assay": "Induction of mitotic microtubule depolymerization in human HeLa cells at 15 nM after 24 hrs by Hoechst 33258 dye-based fluorescence microscopy", "format": "cell-based"}, "MCF7 [4]": {"tested_on": "MCF7", "assay": "Inhibition of microtubule (unknown origin) dynamics in GFP-tubulin transfected human MCF7 cells assessed as microtubule growth time at 15 nM by confocal laser scanning microscopy (reference value: 0.9 +/- 0.1 min)", "format": "cell-based", "in_short": "as §1"}, "MCF7 [5]": {"tested_on": "MCF7", "assay": "Inhibition of microtubule (unknown origin) dynamics in GFP-tubulin transfected human MCF7 cells assessed as decrease in microtubule dynamicity at 15 nM by confocal laser scanning microscopy relative to control", "format": "cell-based", "in_short": "(§2)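 EGFP-tubulin transfected MCF-7 cells were treated with vehicle or 15 nM, and individual microtubules were tracked by confocal laser scanning microscopy, 20 microtubules per condition. Life-history parameters were derived as previously described. Significance was tested by one-way ANOVA.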"}, "MCF7 [6]": {"tested_on": "MCF7", "assay": "Inhibition of microtubule (unknown origin) dynamics in GFP-tubulin transfected human MCF7 cells assessed as microtubule shortening time at 15 nM by confocal laser scanning microscopy (reference value: 27 +/- 8 %)", "format": "cell-based", "parameters": "scale not given: the % may be the effect or the level left", "in_short": "as §1"}, "HeLa [7]": {"tested_on": "HeLa", "assay": "Induction of mitotic microtubule depolymerization in human HeLa cells assessed as unorganized chromosomes at metaphase plate at 15 nM after 24 hrs by Hoechst 33258 dye-based fluorescence microscopy", "format": "cell-based"}, "HeLa [8]": {"tested_on": "HeLa", "assay": "Antimitotic activity in human HeLa cells assessed as increase in phosphohistone H3 (Ser10) positive cell population at 30 nM after 24 hrs by fluorescence microscopic analysis (reference value: 3 +/- 0.3 %)", "format": "functional"}, "HeLa [9]": {"tested_on": "HeLa", "assay": "Induction of mitotic microtubule depolymerization in human HeLa cells at 7 nM after 24 hrs by Hoechst 33258 dye-based fluorescence microscopy relative to control", "format": "cell-based"}, "HeLa [10]": {"tested_on": "HeLa", "assay": "Inhibition of mitosis in human HeLa cells assessed as mitotic index ratio at 15 nM after 24 hrs by Hoechst 33258 DNA staining assay (reference value: 3.2)", "format": "functional", "in_short": "(§3)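 HeLa cells were treated with vehicle or 7, 15 or 30 nM compound for 24 or 48 h. DNA was stained with Hoechst 33258, and mitotic cells were counted by fluorescence microscopy to give the mitotic index, compared against vehicle-treated cells.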"}, "Tubulin (Capra hircus)": {"tested_on": "Tubulin (Capra hircus)", "assay": "Inhibition of goat brain microtubule GTPase activity using GTP as substrate assessed as reduction of inorganic phosphate release at 5 uM incubated for 10 mins prior to substrate addition measured after 10 mins by ammonium molybdate malachite green assay relative to control"}, "HeLa [11]": {"tested_on": "HeLa", "assay": "Inhibition of mitosis in human HeLa cells assessed as mitotic index ratio at 7 nM after 24 hrs by Hoechst 33258 DNA staining assay (reference value: 3.2)", "format": "functional", "in_short": "as §3"}, "Homo sapiens [12]": {"species_on_record": "Homo sapiens", "assay": "Inhibition of microtubule (unknown origin) GTPase activity using GTP as substrate assessed as reduction of inorganic phosphate release at 20 uM incubated for 10 mins prior to substrate addition measured after 10 mins by ammonium molybdate malachite green assay relative to control", "in_short": "(§4)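 GTP (1 mM) was added and the mixture polymerized at 37 °C for 10 min. Reactions were stopped with perchloric acid, and released phosphate was measured by ammonium molybdate–malachite green.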"}, "Homo sapiens [13]": {"species_on_record": "Homo sapiens", "assay": "Inhibition of microtubule (unknown origin) GTPase activity using GTP as substrate assessed as reduction of inorganic phosphate release incubated for 10 mins prior to substrate addition measured after 10 mins by ammonium molybdate malachite green assay", "in_short": "as §4"}, "Homo sapiens [14]": {"species_on_record": "Homo sapiens", "assay": "Inhibition of microtubule (unknown origin) GTPase activity using GTP as substrate assessed as reduction of inorganic phosphate release at 10 uM incubated for 10 mins prior to substrate addition measured after 10 mins by ammonium molybdate malachite green assay relative to control", "in_short": "as §4"}, "MCF7 [15]": {"tested_on": "MCF7", "assay": "Inhibition of microtubule (unknown origin) dynamics in GFP-tubulin transfected human MCF7 cells assessed as decrease in microtubule shortening length at 15 nM by confocal laser scanning microscopy relative to control", "format": "cell-based", "in_short": "as §2"}, "Tubulin (Homo sapiens)": {"biological_target": "Tubulin (Homo sapiens) (UniProt P68371+Q9H4B7+P0DPH7+P68366+Q13509+Q71U36+P04350+Q3ZCM7+P07437+P68363+Q9BQE3+Q6PEY2+Q13885+Q9BVA1+Q9BUF5)", "assay": "(§5) Binding affinity to tubulin (unknown origin) after 15 mins by fluorescence spectrophotometry", "format": "protein-complex assay", "in_short": "(§6)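 Goat brain tubulin (2 μM) was incubated with ligand (5–100 μM) in 25 mM Pipes pH 6.8 for 15 min at 25 °C, read with excitation 295 nm and emission 336 nm in a 0.3 cm cell. No inner-filter correction was applied. ΔF was fitted to a quadratic binding equation to give Kd. Value is the average of five independent experiments.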"}, "Tubulin": {"biological_target": "Tubulin", "assay": "as §5", "format": "protein-complex assay, Homo sapiens", "in_short": "as §6"}, "MCF7 [16]": {"tested_on": "MCF7", "assay": "Inhibition of microtubule (unknown origin) dynamics in GFP-tubulin transfected human MCF7 cells assessed as microtubule catastrophe events at 15 nM by confocal laser scanning microscopy (reference value: 4 +/- 1.2 events/min)", "format": "cell-based", "in_short": "as §1"}, "[17]": {"assay": "(§7) Inhibition of goat brain tubulin polymerization incubated for 20 mins prior to GTP addition measured for 30 mins by 90 degree light scattering-based fluorescence spectrophotometric method", "parameters": "species or system Capra hircus", "in_short": "(§8)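 Goat brain tubulin (10 μM) was preincubated with compound (5 μM; or 1, 5, 7, 10 μM) in 1 M monosodium glutamate, 3 mM MgCl2, 1 mM EGTA, 25 mM Pipes pH 6.8 on ice for 20 min. GTP (1 mM) was then added and assembly followed by 90° light scattering at 400 nm for 30 min at 37 °C. Experiment run twice.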"}, "Capra hircus": {"species_on_record": "Capra hircus", "assay": "as §7", "in_short": "as §8"}, "MCF7 [18]": {"tested_on": "MCF7", "assay": "Inhibition of microtubule (unknown origin) dynamics in GFP-tubulin transfected human MCF7 cells assessed as increase in microtubule rescue frequency at 15 nM by confocal laser scanning microscopy relative to control", "format": "cell-based", "in_short": "as §1"}, "HeLa [19]": {"tested_on": "HeLa", "assay": "Antimitotic activity in human HeLa cells assessed as increase in phosphohistone H3 (Ser10) positive cell population after 24 hrs by fluorescence microscopic analysis", "format": "functional, cell-based"}, "MCF7 [20]": {"tested_on": "MCF7", "assay": "Inhibition of microtubule (unknown origin) dynamics in GFP-tubulin transfected human MCF7 cells assessed as decrease in microtubule growth at 15 nM by confocal laser scanning microscopy relative to control", "format": "cell-based", "in_short": "as §2"}, "HeLa [21]": {"tested_on": "HeLa", "assay": "Induction of mitotic microtubule depolymerization in human HeLa cells assessed as multipolar spindle formation at 30 nM after 24 hrs by Hoechst 33258 dye-based fluorescence microscopy", "format": "cell-based"}}, "note": "The source made the active and inactive calls. The rule behind the calls is not given here.", "data": [{"compound": "CC[C@H](C)[C@@H]([C@@H](CC(=O)NC[C@H]1O[C@H](C(=O)NCCc2ccccc2)[C@@H](OC)[C@@H]1OC)OC)N(C)C(=O)[C@@H](NC(=O)[C@@H](NC)C(C)C)C(C)C", "values": [{"measurement": "Activity", "setting": "MCF7 [1]", "value": 12, "unit": "um/min"}, {"measurement": "inhibition", "setting": "Homo sapiens [2]", "value": 13, "unit": "%"}, {"measurement": "Activity", "setting": "HeLa [3]", "value": "Active"}, {"measurement": "TIME", "setting": "MCF7 [4]", "value": 0.00833, "unit": "h"}, {"measurement": "inhibition", "setting": "MCF7 [5]", "value": 50, "unit": "%"}, {"measurement": "Activity", "setting": "MCF7 [6]", "value": 19, "unit": "%"}, {"measurement": "Activity", "setting": "HeLa [7]", "value": "Active"}, {"measurement": "Activity", "setting": "HeLa [8]", "value": 14, "unit": "%"}, {"measurement": "Activity", "setting": "HeLa [9]", "value": "inactive"}, {"measurement": "Ratio", "setting": "HeLa [10]", "value": 9}, {"measurement": "inhibition", "setting": "Tubulin (Capra hircus)", "value": 42, "unit": "%"}, {"measurement": "Ratio", "setting": "HeLa [11]", "value": 6}, {"measurement": "inhibition", "setting": "Homo sapiens [12]", "value": 54, "unit": "%"}, {"measurement": "inhibition", "setting": "Homo sapiens [13]", "value": "Dose-dependent effect"}, {"measurement": "inhibition", "setting": "Homo sapiens [14]", "value": 50, "unit": "%"}, {"measurement": "inhibition", "setting": "MCF7 [15]", "value": 44, "unit": "%"}, {"measurement": "Activity", "setting": "Tubulin (Homo sapiens)", "value": "Dose-dependent effect"}, {"measurement": "Kd", "setting": "Tubulin", "value": 29.4, "unit": "µM"}, {"measurement": "Activity", "setting": "MCF7 [16]", "value": 3, "unit": "min⁻¹"}, {"measurement": "IC50", "setting": "[17]", "value": 6, "unit": "µM"}, {"measurement": "inhibition", "setting": "Capra hircus", "value": "Dose-dependent effect"}, {"measurement": "inhibition", "setting": "MCF7 [18]", "value": 40, "unit": "%"}, {"measurement": "Activity", "setting": "HeLa [19]", "value": "Dose-dependent effect"}, {"measurement": "inhibition", "setting": "MCF7 [20]", "value": 31, "unit": "%"}, {"measurement": "Activity", "setting": "HeLa [21]", "value": "Active"}]}]}
